Source: ChEMBL document CHEMBL1944509, “Methyl-monofluorination of ibuprofen selectively increases its inhibitory activity toward cyclooxygenase-1 leading to enhanced analgesic activity and reduced gastric damage in vivo” (Bioorg Med Chem Lett, 2011)
Calls of active or inactive are those of the source. No cut-off for these calls is given here.

Columns and labels:
[1] = AUC (0 to t) in ICR mouse at 5 mg/kg, iv; type: ADME, organism-based; design: dose 5 mg/kg, route intravenous; details: plasma
Method in brief: (§1)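 ICR mice given drug intravenously at 5 mg/kg or orally at 10 mg/kg. Parameters are taken from the plasma concentration–time profile: AUC(0–t), AUC(0–∞), MRT, Cmax and bioavailability.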

[2] = AUC (0 to infinity) in ICR mouse at 5 mg/kg, iv; type: ADME, organism-based; design: time infinity, dose 5 mg/kg, route intravenous; details: plasma; method in brief: as §1
[3] = Mean residence time (0 to infinity) in ICR mouse at 5 mg/kg, iv; type: ADME, organism-based; design: dose 5 mg/kg, route intravenous; details: in vivo; method in brief: as §1
[4] = Cmax in ICR mouse at 5 mg/kg, iv; type: ADME, organism-based; design: dose 5 mg/kg, route intravenous; details: in vivo; method in brief: as §1
[5] = AUC (0 to t) in ICR mouse at 10 mg/kg, po; type: ADME, organism-based; design: dose 10 mg/kg, route oral; details: plasma; method in brief: as §1
[6] = AUC (0 to infinity) in ICR mouse at 10 mg/kg, po; type: ADME, organism-based; design: time infinity, dose 10 mg/kg, route oral; details: plasma; method in brief: as §1
[7] = Mean residence time (0 to infinity) in ICR mouse at 10 mg/kg, po; type: ADME, organism-based; design: dose 10 mg/kg, route oral; details: in vivo; method in brief: as §1
[8] = Tmax in ICR mouse at 10 mg/kg, po; type: ADME, organism-based; design: dose 10 mg/kg, route oral; details: in vivo
[9] = Cmax in ICR mouse at 10 mg/kg, po; type: ADME, organism-based; design: dose 10 mg/kg, route oral; details: in vivo; method in brief: as §1
[10] = Oral bioavailability ICR mouse at 10 mg/kg; type: ADME, organism-based; details: in vivo; method in brief: as §1
Rattus norvegicus [11] = experiment: Antiinflammatory activity in Wistar albino rat assessed as inhibition of carrageenan-induced paw edema at 30 mg/kg intragastrically administered 1 hr before carrageenan challenge measured after 1 to 24 hrs post carrageenan challenge by plethysmometer; type: functional, organism-based
Method in brief: (§2)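 Male Wistar albino rats, 140–160 g, eight per group, dosed i.g. as a suspension in 0.5% CMC; controls get 0.5% CMC only. 1 h later, 0.1 ml of 0.1% carrageenan in 0.9% NaCl is injected into the sub-plantar region of the right hind paw. Paw volume is read by plethysmometer hourly to 6 h and at 24 h. Inhibition (%) = (Vc − Vt)/Vc × 100 on mean volume increase; mean ± SEM.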

Rattus norvegicus [12] = experiment: Antiinflammatory activity in Wistar albino rat assessed as inhibition of carrageenan-induced paw edema at 33.6 mg/kg, ig administered 1 hr before carrageenan challenge measured after 1 to 24 hrs post carrageenan challenge by plethysmometer; type: functional, organism-based; method in brief: as §2
[13] = Plasma concentration in ICR mouse at 5 mg/kg, iv after 0.083 hrs by HPLC/MS/MS analysis; type: ADME, organism-based; design: dose 5 mg/kg, route intravenous
[14] = Plasma concentration in ICR mouse at 5 mg/kg, iv after 0.25 hrs by HPLC/MS/MS analysis; type: ADME, organism-based; design: dose 5 mg/kg, route intravenous
[15] = Plasma concentration in ICR mouse at 5 mg/kg, iv after 0.5 hrs by HPLC/MS/MS analysis; type: ADME, organism-based; design: dose 5 mg/kg, route intravenous
[16] = Plasma concentration in ICR mouse at 5 mg/kg, iv after 1 hr by HPLC/MS/MS analysis; type: ADME, organism-based; design: dose 5 mg/kg, route intravenous
[17] = Plasma concentration in ICR mouse at 5 mg/kg, iv after 2 hrs by HPLC/MS/MS analysis; type: ADME, organism-based; design: dose 5 mg/kg, route intravenous
[18] = Plasma concentration in ICR mouse at 5 mg/kg, iv after 4 hrs by HPLC/MS/MS analysis; type: ADME, organism-based; design: dose 5 mg/kg, route intravenous
[19] = Plasma concentration in ICR mouse at 5 mg/kg, iv after 6 hrs by HPLC/MS/MS analysis; type: ADME, organism-based; design: dose 5 mg/kg, route intravenous
[20] = Plasma concentration in ICR mouse at 5 mg/kg, iv after 8 hrs by HPLC/MS/MS analysis; type: ADME, organism-based; design: dose 5 mg/kg, route intravenous
[21] = Plasma concentration in ICR mouse at 10 mg/kg, po after 0.083 hrs by HPLC/MS/MS analysis; type: ADME, organism-based; design: dose 10 mg/kg, route oral
[22] = Plasma concentration in ICR mouse at 10 mg/kg, po after 0.5 hrs by HPLC/MS/MS analysis; type: ADME, organism-based; design: dose 10 mg/kg, route oral
[23] = Plasma concentration in ICR mouse at 10 mg/kg, po after 1 hr by HPLC/MS/MS analysis; type: ADME, organism-based; design: dose 10 mg/kg, route oral
[24] = Plasma concentration in ICR mouse at 10 mg/kg, po after 2 hrs by HPLC/MS/MS analysis; type: ADME, organism-based; design: dose 10 mg/kg, route oral
[25] = Plasma concentration in ICR mouse at 10 mg/kg, po after 4 hrs by HPLC/MS/MS analysis; type: ADME, organism-based; design: dose 10 mg/kg, route oral
[26] = Plasma concentration in ICR mouse at 10 mg/kg, po after 6 hrs by HPLC/MS/MS analysis; type: ADME, organism-based; design: dose 10 mg/kg, route oral
[27] = Plasma concentration in ICR mouse at 10 mg/kg, po after 8 hrs by HPLC/MS/MS analysis; type: ADME, organism-based; design: dose 10 mg/kg, route oral
[28] = Drug level in ICR mouse brain at 5 mg/kg, iv after 0.25 hrs by HPLC/MS/MS analysis; type: ADME, organism-based; design: dose 5 mg/kg, route intravenous; details: read-out: Drug uptake
[29] = Drug level in ICR mouse brain at 5 mg/kg, iv after 0.5 hrs by HPLC/MS/MS analysis; type: ADME, organism-based; design: dose 5 mg/kg, route intravenous; details: read-out: Drug uptake
[30] = Drug level in ICR mouse brain at 5 mg/kg, iv after 1 hr by HPLC/MS/MS analysis; type: ADME, organism-based; design: dose 5 mg/kg, route intravenous; details: read-out: Drug uptake
[31] = Drug level in ICR mouse brain at 5 mg/kg, iv after 2 hrs by HPLC/MS/MS analysis; type: ADME, organism-based; design: dose 5 mg/kg, route intravenous; details: read-out: Drug uptake
[32] = Drug level in ICR mouse brain at 10 mg/kg, po after 0.083 hrs by HPLC/MS/MS analysis; type: ADME, organism-based; design: dose 10 mg/kg, route oral; details: read-out: Drug uptake
[33] = Drug level in ICR mouse brain at 10 mg/kg, po after 0.25 hrs by HPLC/MS/MS analysis; type: ADME, organism-based; design: dose 10 mg/kg, route oral; details: read-out: Drug uptake
[34] = Drug level in ICR mouse brain at 10 mg/kg, po after 0.5 hrs by HPLC/MS/MS analysis; type: ADME, organism-based; design: dose 10 mg/kg, route oral; details: read-out: Drug uptake
[35] = Drug level in ICR mouse brain at 10 mg/kg, po after 1 hr by HPLC/MS/MS analysis; type: ADME, organism-based; design: dose 10 mg/kg, route oral; details: read-out: Drug uptake
[36] = Drug level in ICR mouse brain at 10 mg/kg, po after 2 hrs by HPLC/MS/MS analysis; type: ADME, organism-based; design: dose 10 mg/kg, route oral; details: read-out: Drug uptake
[37] = Drug level in ICR mouse brain at 10 mg/kg, po after 4 hrs by HPLC/MS/MS analysis; type: ADME, organism-based; design: dose 10 mg/kg, route oral; details: read-out: Drug uptake
Nucleic Acid [38] = experiment: Ratio of drug level in brain to plasma in ICR mouse at 5 mg/kg, iv after 0.083 hrs by HPLC/MS/MS analysis; type: ADME, organism-based; design: dose 5 mg/kg, route intravenous
Nucleic Acid [39] = experiment: Ratio of drug level in brain to plasma in ICR mouse at 5 mg/kg, iv after 0.25 hrs by HPLC/MS/MS analysis; type: ADME, organism-based; design: dose 5 mg/kg, route intravenous
Nucleic Acid [40] = experiment: Ratio of drug level in brain to plasma in ICR mouse at 5 mg/kg, iv after 0.5 hrs by HPLC/MS/MS analysis; type: ADME, organism-based; design: dose 5 mg/kg, route intravenous
Nucleic Acid [41] = experiment: Ratio of drug level in brain to plasma in ICR mouse at 5 mg/kg, iv after 2 hrs by HPLC/MS/MS analysis; type: ADME, organism-based; design: dose 5 mg/kg, route intravenous
Nucleic Acid [42] = experiment: Ratio of drug level in brain to plasma in ICR mouse at 10 mg/kg, po after 0.25 hrs by HPLC/MS/MS analysis; type: ADME, organism-based; design: dose 10 mg/kg, route oral
Nucleic Acid [43] = experiment: Ratio of drug level in brain to plasma in ICR mouse at 10 mg/kg, po after 0.5 hrs by HPLC/MS/MS analysis; type: ADME, organism-based; design: dose 10 mg/kg, route oral
Nucleic Acid [44] = experiment: Ratio of drug level in brain to plasma in ICR mouse at 10 mg/kg, po after 1 hr by HPLC/MS/MS analysis; type: ADME, organism-based; design: dose 10 mg/kg, route oral

CC(C)Cc1ccc([C@H](C)C(=O)O)cc1 [DEXIBUPROFEN]
AUC(0-t) [1]: 33.9 µg·h/mL
AUC(0-inf) [2]: 34.5 µg·h/mL
MRT inf [3]: 1.28 h
Cmax [4]: 34.6 µg/mL
AUC(0-t) [5]: 81.1 µg·h/mL
AUC(0-inf) [6]: 81.6 µg·h/mL
MRT inf [7]: 1.68 h
Tmax [8]: 4.8 min
Cmax [9]: 52.1 µg/mL
bioavailability [10]: 118%
inhibition (Rattus norvegicus [11]): Active
inhibition (Rattus norvegicus [12]): Active
concentration at 0.083 h [13]: 34.6 µg/mL
concentration at 0.25 h [14]: 19.4 µg/mL
concentration at 0.5 h [15]: 19.8 µg/mL
concentration at 1 h [16]: 9.96 µg/mL
concentration at 2 h [17]: 3.93 µg/mL
concentration at 4 h [18]: 0.927 µg/mL
concentration at 6 h [19]: 0.334 µg/mL
concentration at 8 h [20]: 0.354 µg/mL
concentration at 0.083 h [21]: 52.1 µg/mL
concentration at 0.5 h [22]: 34.4 µg/mL
concentration at 1 h [23]: 24 µg/mL
concentration at 2 h [24]: 15.8 µg/mL
concentration at 4 h [25]: 5.26 µg/mL
concentration at 6 h [26]: 1.07 µg/mL
concentration at 8 h [27]: 0.336 µg/mL
concentration at 0.25 h [28]: 598 ng/g
concentration at 0.5 h [29]: 613 ng/g
concentration at 1 h [30]: 251 ng/g
concentration at 2 h [31]: 123 ng/g
concentration at 0.083 h [32]: 1340 ng/g
concentration at 0.25 h [33]: 999 ng/g
concentration at 0.5 h [34]: 1130 ng/g
concentration at 1 h [35]: 721 ng/g
concentration at 2 h [36]: 340 ng/g
concentration at 4 h [37]: 127 ng/g
BPR (Nucleic Acid [38]): 0.037 mL/g
BPR (Nucleic Acid [39]): 0.032 mL/g
BPR (Nucleic Acid [40]): 0.032 mL/g
BPR (Nucleic Acid [41]): 0.031 mL/g
BPR (Nucleic Acid [42]): 0.029 mL/g
BPR (Nucleic Acid [43]): 0.033 mL/g
BPR (Nucleic Acid [44]): 0.031 mL/g
